Measurements from ChEMBL document CHEMBL1221306, “Synthesis, activity, and pharmacokinetic properties of a series of conformationally-restricted thiourea analogs as novel hepatitis C virus inhibitors” (Bioorg Med Chem, 2010).

Legend:
[1] = tested on: Hepatitis C virus; experiment: Antiviral activity against HCV1b infected in human HuH7 cells assessed as inhibition of viral replication after 24 hrs; type: functional, organism-based, Hepacivirus hominis; details: genotype 1b, Huh-7, 24 h
[2] = Cytotoxicity against human HuH7 cells after 24 hrs; type: cell-based, Huh-7
[3] = AUC in Sprague-Dawley rat at 25 mg/kg, po; type: ADME, organism-based; design: dose 25 mg/kg, route oral; details: plasma
Procedure, shortened: (§1)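 Male rats (330–380 g, 9–10 weeks old, n = 3) were given the compound as a solution in DMA/propylene glycol (20:80, v/v), either iv at 5 mg/kg or po at 25 mg/kg. Rats were fasted and had jugular-vein cannulae. Blood was sampled at 0, 2, 5 (iv only) and 15 min, 30 min, and 1, 2, 4, 6, 8 and 24 h. Plasma was assayed by HPLC–MS/MS and analysed non-compartmentally.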

[4] = AUC in Sprague-Dawley rat at 5 mg/kg, iv; type: ADME, organism-based; design: dose 5 mg/kg, route intravenous; details: plasma; procedure, shortened: as §1
[5] = Half life in Sprague-Dawley rat at 5 mg/kg, iv; type: ADME, organism-based; design: dose 5 mg/kg, route intravenous; details: in vivo; procedure, shortened: as §1
[6] = Clearance in Sprague-Dawley rat at 5 mg/kg, iv; type: ADME, organism-based; design: dose 5 mg/kg, route intravenous; details: in vivo; procedure, shortened: as §1
[7] = Tmax in Sprague-Dawley rat at 25 mg/kg, po; type: ADME, organism-based; design: dose 25 mg/kg, route oral; details: in vivo; procedure, shortened: as §1
[8] = Oral bioavailability in Sprague-Dawley rat at 25 mg/kg; type: ADME, organism-based; details: in vivo; procedure, shortened: as §1
[9] = Cmax in Sprague-Dawley rat at 25 mg/kg, po; type: ADME, organism-based; design: dose 25 mg/kg, route oral; details: in vivo; procedure, shortened: as §1
[10] = Volume of distribution at steady state in Sprague-Dawley rat at 5 mg/kg, iv; type: ADME, organism-based; design: dose 5 mg/kg, route intravenous; details: in vivo, read-out: Vdss; procedure, shortened: as §1
[11] = Half life in Sprague-Dawley rat at 25 mg/kg, po; type: ADME, organism-based; design: dose 25 mg/kg, route oral; details: in vivo; procedure, shortened: as §1

Structure (SMILES) | EC50 [1] | CC50 at 24 h [2] | further results
NC(=S)Nc1ccc2c(c1)Cc1cc(Br)ccc1-2 | 0.3 µM | > 50 µM | AUC [3]: 294 ng·h/mL; AUC [4]: 4940 ng·h/mL; half-life [5]: 2.6 h; clearance [6]: 17 mL/min/kg; Tmax [7]: 0.7 h; bioavailability [8]: 1.2%; Cmax [9]: 106 ng/mL; Vd [10]: 2.8 L/kg; half-life [11]: 3.8 h
NC(=S)Nc1ccc2c(c1)C(=O)c1cc(Br)ccc1-2 | 0.57 µM | > 50 µM | AUC [3]: 43 ng·h/mL; AUC [4]: 655 ng·h/mL; half-life [5]: 1.4 h; clearance [6]: 127 mL/min/kg; Tmax [7]: 0.25 h; bioavailability [8]: 1.3%; Cmax [9]: 65.3 ng/mL; Vd [10]: 2 L/kg; half-life [11]: 1.7 h
CCn1c2ccccc2c2cc(NC(N)=S)ccc21 | 7.55 µM | > 50 µM | –
NC(=S)Nc1ccc2nn[nH]c2c1 | > 50 µM | > 50 µM | –
NC(=S)Nc1ccc2[nH]ncc2c1 | > 50 µM | > 50 µM | –
S=C(Nc1ccc2c(c1)Cc1cc(Br)ccc1-2)Nc1cccc2ccccc12 | 15.4 µM | > 50 µM | –
CNC(=S)Nc1ccc2c(c1)Cc1cc(Br)ccc1-2 | > 50 µM | > 50 µM | –
CCNC(=S)Nc1ccc2c(c1)Cc1cc(Br)ccc1-2 | > 50 µM | > 50 µM | –
CN(C)c1ccc2c(c1)Cc1cc(NC(N)=S)ccc1-2 | 1.11 µM | > 50 µM | –
CCCCN(CCCC)c1ccc2c(c1)Cc1cc(NC(N)=S)ccc1-2 | 0.72 µM | 40.7 µM | –
CCCNc1ccc2c(c1)Cc1cc(NC(N)=S)ccc1-2 | 0.42 µM | > 50 µM | –
CCCCNc1ccc2c(c1)Cc1cc(NC(N)=S)ccc1-2 | 0.38 µM | > 50 µM | –
NC(=S)Nc1cccc(Oc2ccccc2)c1 | – | > 50 µM | –

More lines, main results first:

EC50 [1] | Structure (SMILES) | CC50 at 24 h [2] | further results
2.09 µM | NC(=S)Nc1ccc2c(c1)Cc1ccccc1-2 | > 50 µM | –
21 µM | NC(=S)Nc1ccc2c(c1)-c1ccccc1C2=O | > 50 µM | –
5.51 µM | COc1cc2c(cc1NC(N)=S)oc1ccccc12 | > 50 µM | –
> 50 µM | NC(=S)Nc1ccc2oc(=O)c3ccccc3c2c1 | > 50 µM | –
> 50 µM | NC(=S)Nc1ccc2c(c1)N1CCN=C1S2 | > 50 µM | –
> 50 µM | NC(=S)Nc1ccc2cn[nH]c2c1 | > 50 µM | –
> 50 µM | NC(=O)Nc1ccc2c(c1)Cc1cc(Br)ccc1-2 | > 50 µM | –
42.8 µM | S=C(Nc1ccccc1)Nc1ccc2c(c1)Cc1cc(Br)ccc1-2 | 46.2 µM | –
> 50 µM | S=C(NCc1ccccc1)Nc1ccc2c(c1)Cc1cc(Br)ccc1-2 | > 50 µM | –
34.1 µM | S=C(Nc1ccc(N2CCOCC2)cc1)Nc1ccc2c(c1)Cc1cc(Br)ccc1-2 | 18.1 µM | –
> 50 µM | S=C(Nc1cccnc1)Nc1ccc2c(c1)Cc1cc(Br)ccc1-2 | 19.7 µM | –
> 50 µM | NC(=S)Nc1ccc2c(c1)Cc1cc(N)ccc1-2 | > 50 µM | –
0.83 µM | CCN(CC)c1ccc2c(c1)Cc1cc(NC(N)=S)ccc1-2 | > 50 µM | –
0.44 µM | CCCN(CCC)c1ccc2c(c1)Cc1cc(NC(N)=S)ccc1-2 | 19.5 µM | –
0.39 µM | NC(=S)Nc1ccc2c(c1)Cc1cc(N(Cc3ccccc3)Cc3ccccc3)ccc1-2 | 35.6 µM | –
0.49 µM | NC(=S)Nc1ccc2c(c1)Cc1cc(NCc3ccccc3)ccc1-2 | > 50 µM | –
